High-throughput results deposited in PubChem by NMMLSC.
ABCB1 inh: blocks JC-1 efflux by human ABCB1 transporter; inhibition, % at 6.6 µM; hit rate 0.067% among 190,000; CCRF-Adr cells, flow cytometry; AID 1326; P08183; in the data active = inhibition above about 40%;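 also: 0% = vehicle and 100% = reference inhibitor; higher value means more JC-1 retained so stronger ABCB1 efflux block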
ABCG2 block: blocks JC-1 efflux by human ABCG2 transporter; IgMXP3 cells, flow cytometry; inhibition, % at 6.6 µM; hit rate 0.1% among 190,000;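 active = inhibition above 80%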;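 also: 0% = DMSO and 100% = nicardipine control wells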
Target sequence (Q9UNQ0 whole entry, looked up): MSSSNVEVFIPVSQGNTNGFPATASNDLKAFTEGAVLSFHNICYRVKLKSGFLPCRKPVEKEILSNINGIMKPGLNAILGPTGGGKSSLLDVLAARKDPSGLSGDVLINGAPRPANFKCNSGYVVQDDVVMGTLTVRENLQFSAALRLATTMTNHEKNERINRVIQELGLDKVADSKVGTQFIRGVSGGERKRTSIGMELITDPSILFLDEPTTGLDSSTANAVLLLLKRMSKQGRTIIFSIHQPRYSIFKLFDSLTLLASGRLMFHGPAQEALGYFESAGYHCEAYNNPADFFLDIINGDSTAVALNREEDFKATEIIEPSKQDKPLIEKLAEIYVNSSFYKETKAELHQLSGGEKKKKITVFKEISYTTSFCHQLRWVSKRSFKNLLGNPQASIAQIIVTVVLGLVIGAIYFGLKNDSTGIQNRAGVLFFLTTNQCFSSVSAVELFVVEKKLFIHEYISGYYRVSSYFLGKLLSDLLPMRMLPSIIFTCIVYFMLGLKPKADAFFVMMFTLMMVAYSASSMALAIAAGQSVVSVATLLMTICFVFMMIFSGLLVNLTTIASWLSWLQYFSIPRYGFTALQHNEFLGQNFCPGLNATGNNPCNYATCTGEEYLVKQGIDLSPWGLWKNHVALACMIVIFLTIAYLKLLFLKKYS
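test system = two drug-resistant human cell lines, ABCG2 and ABCB1 | amount = 3 million cells/mL final, two lines in 1:1 ratio | reagent = JC-1 transporter substrate | doses = one concentration, 6.6 µM final | incubation = 10 min at 25 °C | signal = flow cytometric JC-1 green MFI at 530 nm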
MEKK2 mut-MEK5: signal of MEK5 binding to mutant human MEKK2 PB1 domain. bead flow cytometry, Alexa488-MEK5 binding to MEKK2 mutant. hit rate 0.35% among 290,000. percent response, % at 10 µM; in the data active = percent response above about 24%, passing the limit was not always enough
MEKK2 WT-MEK5: raises or lowers MEK5 binding to wildtype human MEKK2 PB1 domain | Q9Y2U5 | bead flow cytometry, Alexa488-MEK5 binding to MEKK2 WT; actives lie on both sides | binding response (% of control), % at 10 µM | hit rate 1.1% among 290,000 | AID 1531; in the data active = binding response below about 67% or above about 130%
Efflux pump mplx: inhibitors of Candida antifungal efflux pumps expressed in yeast | S. cerevisiae Candida pump triplex, Nile Red efflux | inhibition, % at 10 µM | hit rate 0.44% among 330,000 | AID 485275;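 active = plate passing quality check with inhibition over a set limit, or well fluorescence over plate mean plus 4 SD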;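 also: Nile Red retained in pooled yeast measured as flow cytometry median fluorescence; 0% = buffer negative control and 100% = Enniatin B positive control; higher means more Nile Red kept so more efflux inhibition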
MEKK3 PB1 HTS: modulators (inhibitors or enhancers) of MEK5 binding to human MEKK3 PB1 domain. Q99759. bead-based flow cytometry, Alexa488-MEK5 binding to MEKK3; actives lie on both sides; 0 = blocked by unlabeled MEK5, 100 = vehicle. binding response (% of control), % at 10 µM. hit rate 1.4% among 290,000;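 active = binding response more than 3 SD above or below the average of its plate-row segment, actives on both sides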;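 also: Alexa488 bead fluorescence after subtracting the streptavidin-only scavenger bead signal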
Cmpd fluor yeast: compound fluorescence in yeast efflux pump counter-screen; AID 588517; S. cerevisiae AD/pABC3, flow cytometry; hit rate 4% among 1,700; fluorescence ratio to DMSO, % at 10 µM; shares compounds with Efflux pump mplx;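 active = fluorescence ratio to DMSO above its plate's cutoff, the plate mean ratio plus 5 SD, cut at about 210% in these data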;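 also: unstained yeast with no Nile Red so the signal is compound autofluorescence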
CaMdr1 efflux inh: inhibitors of Candida albicans Mdr1 efflux pump; hit rate 1% among 1,700; inhibition, % at 10 µM; shares compounds with Efflux pump mplx; S. cerevisiae AD/CaMDR1, Nile Red efflux, flow cytometry; in the data active = inhibition above about 26%;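 also: 0% = DMSO vehicle and 100% = reference inhibitor; higher means more Nile Red retained so more efflux inhibition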
Cdr2 pump inh: inhibitors of Candida albicans Cdr2 efflux pump; AID 588520; shares compounds with Efflux pump mplx; S. cerevisiae AD/CaCDR2, Nile Red retention, flow cytometry; hit rate 4% among 1,700; Nile Red retention ratio vs DMSO, % at 10 µM; in the data active = Nile Red retention ratio vs DMSO above about 190%;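 also: higher ratio means more blocking of Cdr2 efflux of the dye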
CaCdr1 efflux inh: inhibitors of Candida albicans Cdr1 efflux pump; AID 588522; S. cerevisiae AD/CaCDR1, Nile Red efflux, flow cytometry; shares compounds with Efflux pump mplx; hit rate 1% among 1,700; inhibition, % at 10 µM;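 active = inhibition above the screen-wide mean plus twice its standard deviation, cut at about 32% in these data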
Active calls of the source: *; x = no result given. Only some compounds are listed: those with a hit (about 2.5% of all), similar ones and a draw of the others.

SMILES	ABCB1 inh	ABCG2 block	MEKK2 mut-MEK5	MEKK2 WT-MEK5	Efflux pump mplx	MEKK3 PB1 HTS	Cmpd fluor yeast	CaMdr1 efflux inh	Cdr2 pump inh	CaCdr1 efflux inh
O=C(Oc1c(-c2ccccc2)c(=O)n2c3c(cccc13)CC2)c1ccc(F)cc1	x	x	-5	96	0.6*	94	99	0	97	0
O=C(Nc1cccc(-n2cnnn2)c1)c1ccc(OC(F)(F)F)cc1	x	x	9	108	0	105	x	x	x	x
CCc1ccc(NC(=O)CSc2nnc(-c3ccco3)o2)cc1	x	x	3	100	0	100	x	x	x	x
O=C(CC1SC(=O)NC1=O)Oc1ccc(/C=N/NC(=O)c2ccccc2O)cc1 (centres undefined)	x	x	-2	95	0	102	x	x	x	x
CCOC(=O)C1CCCCN1S(=O)(=O)c1ccc2c(c1)CC(C)N2C(=O)C1CCC1 (centres undefined)	x	x	9	106	0	105	103	0	96	0
O=C(C1CCC1)N1CCc2cc(S(=O)(=O)NCc3ccccn3)ccc21	0	5	-1	101	0.7*	102	109	0	102	0
Cc1cc(=O)oc2cc(NC(=O)C(C)N3C(=O)C4CCCCC4C3=O)ccc12 (centres undefined)	x	x	x	x	0	x	x	x	x	x
CC(C)c1ccc(C(=O)NC(=S)Nc2ccc3[nH]c(=O)[nH]c3c2)cc1	x	x	-1	99	0	102	108	0	112	0
Cc1cc(C)c(C(=O)CSC2=NC(N)=C(C#N)C3(CCCCC3)C2C(N)=O)cc1C (centres undefined)	-1	18	0	97	1.3*	97	100	0	107	0
Cc1cccc(-c2ncc(CN3CCN(CC(C)C)C(CCO)C3)cn2)c1 (centres undefined)	-1	6	10	108	0	92	x	x	x	x
Cc1ccc(C(=O)Nc2ncc3c(n2)CC(c2ccco2)CC3=O)cc1 (centres undefined)	1	7	-13	82	9.0*	83	105	0	89	0
O=C(CSC1=Nc2ccccc2C2=NC(CC(=O)N3CCN(c4ccccc4)CC3)C(=O)N12)NCC1CCCO1 (centres undefined)	1	-3	7	100	0.8*	98	99	0	101	0
Clc1ccccc1-c1nc(-c2ccc(Br)o2)no1	x	x	-3	91	0	87	x	x	x	x
CCOc1ccccc1NC(=S)N1CCN(c2cccc(OC)c2)CC1	x	x	-2	96	0	101	x	x	x	x
O=C(O)CNS(=O)(=O)c1ccc2c3c(cccc13)C(=O)N2	x	x	-1	97	0.7*	99	111	0	100	0
Cc1ccc(-n2nc3c(=O)n(CC(=O)NCCc4ccccc4C)nc(C)c3c2C)cc1	x	x	-6	95	4.2*	98	106	0	102	0
O=C(Oc1c(-c2ccccc2)c(=O)n2c3c(cccc13)CC2)c1cccc([N+](=O)[O-])c1	x	x	-4	93	0.6*	99	102	0	101	0
C=CCn1c(=O)c2ccccc2n2c(SCC(=O)Nc3sc(C)c(CC)c3C(=O)OCC)nnc12	3	4	0	94	0.5*	95	99	0	116	0
O=C(OCc1ccccc1)c1ccc(Br)o1	0	1	2	100	1.1*	100	100	0	116	0
CSc1ccccc1NC(=O)c1cc(-c2ccc3c(c2)OCO3)on1	x	x	-6	98	1.6*	103	89	0	105	0
N#Cc1nc(-c2ccc(F)cc2)oc1NCc1cccc2c1OCO2	0	0	13	113	0	110	x	x	x	x
C=Cn1cc[n+](CC(=O)c2ccc(Cl)c(Cl)c2)c1	x	x	3	99	0	95	x	x	x	x
